Our source for the IC50 values is ChEMBL document CHEMBL3124823, “1,2,3-Triazole-containing derivatives of rupestonic acid: click-chemical synthesis and antiviral activities against influenza viruses” (Eur J Med Chem, 2014).

The assay concerns Influenza A virus. Description: Antiviral activity against oseltamivir-resistant Influenza A virus (A/Tianjinjinnan/15/2009/H1N1) infected in MDCK cells assessed as inhibition of virus-induced cytopathicity after 40 hrs. Format: functional, organism-based. To be noted: A/Tianjin-Jinnan/15/2009(H1N1). The procedure, abridged: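 CPE reduction in MDCK cells: cells grown 24 h at 37 °C, 5% CO2, then infected and held 2 h at 37 °C before the inoculum was removed. Threefold serial drug dilutions (8 levels from 20 mg/mL DMSO stocks) were added and incubated 40 h at 37 °C. CPE inhibition was scored against cell and virus controls to give IC50. Ribavirin and oseltamivir were the controls.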
A general note: Cytopathic effects are the visible damage that an infection or toxin causes in cultured cells.

≈ marks a conversion by molar mass, not a printed value.

With `C=C(C(=O)NCc1cn(Cc2ccc(F)cc2)nn1)[C@@H]1CC[C@H](C)[C@@H]2CC(=O)C(C)=C2C1`, the IC50 is > 66.7 µg/mL.

For `C=C(C(=O)OCc1cn(Cc2cccc(Cl)c2)nn1)[C@@H]1CC[C@H](C)[C@@H]2CC(=O)C(C)=C2C1`, the IC50 was > 66.7 µg/mL.

Consider `C=C(C(=O)OCc1cn(Cc2ccc(Cl)cc2)nn1)[C@@H]1CC[C@H](C)[C@@H]2CC(=O)C(C)=C2C1`, for which the IC50 was > 22.2 µg/mL.

As for `C=C(C(=O)OCc1cn(Cc2ccccc2F)nn1)[C@@H]1CC[C@H](C)[C@@H]2CC(=O)C(C)=C2C1`, the IC50 was > 22.2 µg/mL.

Regarding `C=C(C(=O)OCc1cn(Cc2cccc(F)c2)nn1)[C@@H]1CC[C@H](C)[C@@H]2CC(=O)C(C)=C2C1`, the half-maximal inhibitory concentration (IC50) is > 22.2 µg/mL.

Turning to `C=C(C(=O)OCc1cn(Cc2ccc(F)cc2)nn1)[C@@H]1CC[C@H](C)[C@@H]2CC(=O)C(C)=C2C1`, the 50% inhibitory concentration (IC50) was > 22.2 µg/mL.

For the compound `C=C(C(=O)OCc1cn(Cc2ccc(Cl)c(Cl)c2)nn1)[C@@H]1CC[C@H](C)[C@@H]2CC(=O)C(C)=C2C1`, the IC50 is > 7.41 µg/mL.

With `C=C(C(=O)OCc1cn(C2C=CCCC2)nn1)[C@@H]1CC[C@H](C)[C@@H]2CC(=O)C(C)=C2C1` (some centres not stated), the half-maximal inhibitory concentration (IC50) is > 7.41 µg/mL.

Take `C=C(C(=O)OCc1cn(C2CCCCC2)nn1)[C@@H]1CC[C@H](C)[C@@H]2CC(=O)C(C)=C2C1`: the IC50 was found to be 59.2 µg/mL (≈ 144 µM).

Take `C=C(C(=O)NCc1cn(Cc2ccccc2C)nn1)[C@@H]1CC[C@H](C)[C@@H]2CC(=O)C(C)=C2C1`: the IC50 was > 22.2 µg/mL.

For the compound `C=C(C(=O)NCc1cn(Cc2cccc(C)c2)nn1)[C@@H]1CC[C@H](C)[C@@H]2CC(=O)C(C)=C2C1`, the IC50 was > 22.2 µg/mL.

On to `C=C(C(=O)NCc1cn(Cc2ccc(C)cc2)nn1)[C@@H]1CC[C@H](C)[C@@H]2CC(=O)C(C)=C2C1`, for which the IC50 is > 22.2 µg/mL.

For the compound `C=C(C(=O)NCc1cn(Cc2ccccc2)nn1)[C@@H]1CC[C@H](C)[C@@H]2CC(=O)C(C)=C2C1`, the half-maximal inhibitory concentration (IC50) is > 22.2 µg/mL.

As to `C=C(C(=O)NCc1cn(Cc2cccc(OC)c2)nn1)[C@@H]1CC[C@H](C)[C@@H]2CC(=O)C(C)=C2C1`, the IC50 is > 22.2 µg/mL.

As for `C=C(C(=O)NCc1cn(Cc2ccc(OC)cc2)nn1)[C@@H]1CC[C@H](C)[C@@H]2CC(=O)C(C)=C2C1`, the IC50 is > 22.2 µg/mL.

`C=C(C(=O)NCc1cn(Cc2ccccc2Cl)nn1)[C@@H]1CC[C@H](C)[C@@H]2CC(=O)C(C)=C2C1`: the IC50 is > 7.41 µg/mL.

Consider `C=C(C(=O)NCc1cn(Cc2cccc(Cl)c2)nn1)[C@@H]1CC[C@H](C)[C@@H]2CC(=O)C(C)=C2C1`, for which the 50% inhibitory concentration (IC50) is > 7.41 µg/mL.

In the case of `C=C(C(=O)NCc1cn(Cc2ccc(Cl)cc2)nn1)[C@@H]1CC[C@H](C)[C@@H]2CC(=O)C(C)=C2C1`, the IC50 is > 2.47 µg/mL.

Turning to `C=C(C(=O)NCc1cn(Cc2ccccc2F)nn1)[C@@H]1CC[C@H](C)[C@@H]2CC(=O)C(C)=C2C1`, the IC50 was > 66.7 µg/mL.

`C=C(C(=O)NCc1cn(Cc2cccc(F)c2)nn1)[C@@H]1CC[C@H](C)[C@@H]2CC(=O)C(C)=C2C1`: the IC50 is > 22.2 µg/mL.

For `C=C(C(=O)NCc1cn(Cc2ccc(Cl)c(Cl)c2)nn1)[C@@H]1CC[C@H](C)[C@@H]2CC(=O)C(C)=C2C1`, the IC50 worked out at 22.2 µg/mL (≈ 45.6 µM).

On to `C=C(C(=O)NCc1cn(C2C=CCCC2)nn1)[C@@H]1CC[C@H](C)[C@@H]2CC(=O)C(C)=C2C1` (some centres not stated), for which the half-maximal inhibitory concentration (IC50) amounted to 19.7 µg/mL (≈ 48.3 µM).

Turning to `C=C(C(=O)NCc1cn(C2CCCCC2)nn1)[C@@H]1CC[C@H](C)[C@@H]2CC(=O)C(C)=C2C1`, the IC50 is 22.2 µg/mL (≈ 54.1 µM).

As to `C=C(C(=O)OCc1cn(Cc2ccccc2C)nn1)[C@@H]1CC[C@H](C)[C@@H]2CC(=O)C(C)=C2C1`, the IC50 was > 22.2 µg/mL.

As for `C=C(C(=O)OCc1cn(Cc2cccc(C)c2)nn1)[C@@H]1CC[C@H](C)[C@@H]2CC(=O)C(C)=C2C1`, the IC50 came to 19.7 µg/mL (≈ 45.5 µM).

For `C=C(C(=O)OCc1cn(Cc2ccc(C)cc2)nn1)[C@@H]1CC[C@H](C)[C@@H]2CC(=O)C(C)=C2C1`, the concentration for half-maximal inhibition (IC50) is > 22.2 µg/mL.

As for `C=C(C(=O)OCc1cn(Cc2ccccc2)nn1)[C@@H]1CC[C@H](C)[C@@H]2CC(=O)C(C)=C2C1`, the IC50 is > 7.41 µg/mL.

With `C=C(C(=O)OCc1cn(Cc2cccc(OC)c2)nn1)[C@@H]1CC[C@H](C)[C@@H]2CC(=O)C(C)=C2C1`, the IC50 is > 22.2 µg/mL.

With `C=C(C(=O)OCc1cn(Cc2ccc(OC)cc2)nn1)[C@@H]1CC[C@H](C)[C@@H]2CC(=O)C(C)=C2C1`, the IC50 worked out at 22.2 µg/mL (≈ 49.4 µM).

As to `C=C(C(=O)OCc1cn(Cc2ccccc2Cl)nn1)[C@@H]1CC[C@H](C)[C@@H]2CC(=O)C(C)=C2C1`, the IC50 was determined as 59.2 µg/mL (≈ 130 µM).

Take `CCOC(=O)C1=C[C@@H](OC(CC)CC)[C@H](NC(C)=O)[C@@H](N)C1` [OSELTAMIVIR]: the IC50 is > 500 µg/mL.

As for `NC(=O)c1ncn([C@@H]2O[C@H](CO)[C@@H](O)[C@H]2O)n1` [RIBAVIRIN], the half-inhibitory concentration (IC50) came out at 6.5 µg/mL (≈ 26.6 µM).

The term IC50 denotes the concentration that inhibits the measured activity by half.
